{"source": "ChEMBL document CHEMBL1255462", "about": "“Antiviral activity of a small-molecule inhibitor of filovirus infection” (Antimicrob Agents Chemother, 2010)", "key": {"[1]": {"test": "Cytotoxicity against human A549 cells after 72 hrs", "assay_type": "cell-based", "how_it_was_run": "(§1)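 Confluent monolayers were treated in triplicate with serially diluted compound at 0.0018 to 320 µM for 72 h. Viability was read by CellTiter Glo luminescence, and CC50 was determined.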"}, "[2]": {"test": "Antiviral activity against Lake Victoria marburgvirus - Ci67 in overnight pretreated african green monkey Vero E6 cells after 48 hrs by standard virus yield reduction assay", "assay_type": "functional"}, "Ebolavirus [3]": {"test_system": "Ebolavirus", "test": "Antiviral activity against Ebola-like viruses infected in C57BL/6 mouse assessed as serum alkaline phosphatase at 10 mg/kg, ip after 24 hrs measured on 2 days postinfection", "assay_type": "functional", "conditions": "route intraperitoneal", "how_it_was_run": "(§2)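 C57BL/6 mice received 10 mg/kg i.p. in saline, or vehicle, 24 h postinfection. Five mice per group were sacrificed on days 2, 4 and 6. Serum was frozen at -70°C until all samples were collected, then assayed for ALT, AST and ALP (U/liter). Values are group means compared with vehicle.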"}, "Ebolavirus [4]": {"test_system": "Ebolavirus", "test": "Antiviral activity against Ebola-like viruses infected in C57BL/6 mouse spleen assessed as reduction in viral burden at 10 mg/kg, ip single dose", "assay_type": "functional", "conditions": "route intraperitoneal"}, "Ebolavirus [5]": {"test_system": "Ebolavirus", "test": "Antiviral activity against Ebola-like viruses infected in C57BL/6 mouse assessed as increase in mouse survival at 5 mg/kg, ip single injection", "assay_type": "functional", "conditions": "route intraperitoneal", "how_it_was_run": "(§3)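 Compound given once i.p. in 0.9% saline at day 1 postinfection, with vehicle-treated controls. Health and mortality recorded twice daily for 14 days. Animals surviving 14 days were scored as protected, and survival curves were compared by Kaplan-Meier analysis.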"}, "Marburgvirus [6]": {"test_system": "Marburgvirus", "test": "Antiviral activity against Marburgvirus infected in BALB/C mouse assessed as protection against virus challenge at 10 mg/kg, ip measured for 14 days", "assay_type": "functional, organism-based", "set-up": "dose 10 mg/kg", "how_it_was_run": "as §3"}, "[7]": {"test": "Cytotoxicity against human Hep2 cells after 72 hrs", "assay_type": "cell-based, HEp-2", "how_it_was_run": "as §1"}, "Ebolavirus [8]": {"test_system": "Ebolavirus", "test": "Antiviral activity against Ebola-like viruses infected in C57BL/6 mouse assessed as serum aspartate aminotransferase at 10 mg/kg, ip after 24 hrs measured on 2 days postinfection", "assay_type": "functional", "conditions": "route intraperitoneal", "how_it_was_run": "as §2"}, "Ebolavirus [9]": {"test_system": "Ebolavirus", "test": "Antiviral activity against Ebola-like viruses infected in C57BL/6 mouse assessed as serum alanine aminotransferase at 10 mg/kg, ip after 24 hrs measured on 2 days postinfection", "assay_type": "functional", "conditions": "route intraperitoneal", "how_it_was_run": "as §2"}, "Ebolavirus [10]": {"test_system": "Ebolavirus", "test": "Antiviral activity against Ebola-like viruses infected in C57BL/6 mouse assessed as serum alanine aminotransferase at 10 mg/kg, ip after 24 hrs measured on 4 days postinfection", "assay_type": "functional", "conditions": "route intraperitoneal", "how_it_was_run": "as §2"}, "Mus musculus [11]": {"test_system": "Mus musculus", "test": "Toxicity in Ebola-like viruses infected in C57BL/6 mouse spleen assessed as mild lymphocytolysis at 10 mg/kg, ip single dose measured after 4 days", "assay_type": "organism-based", "set-up": "dose 10 mg/kg, route intraperitoneal", "conditions": "in vivo, 96 h"}, "Ebolavirus [12]": {"test_system": "Ebolavirus", "test": "Antiviral activity against Ebola-like viruses infected in C57BL/6 mouse assessed as serum alkaline phosphatase at 10 mg/kg, ip after 24 hrs measured on 6 days postinfection", "assay_type": "functional", "conditions": "route intraperitoneal", "how_it_was_run": "as §2"}, "[13]": {"test": "Cytotoxicity against human PBMC after 72 hrs", "assay_type": "cell-based", "conditions": "PBMC (peripheral blood mononuclear cells)"}, "Ebolavirus [14]": {"test_system": "Ebolavirus", "test": "Antiviral activity against Ebola-like viruses infected in C57BL/6 mouse kidney assessed as reduction in viral burden at 10 mg/kg, ip single dose", "assay_type": "functional", "conditions": "route intraperitoneal"}, "[15]": {"test": "Cytotoxicity against MDCK cells after 72 hrs", "assay_type": "cell-based, Canis lupus familiaris", "conditions": "dog", "how_it_was_run": "as §1"}, "[16]": {"test": "Antiviral activity against Lake Victoria marburgvirus - Ci67 in overnight pretreated african green monkey Vero E6 cells at 10 uM after 48 hrs by standard virus yield reduction assay", "assay_type": "functional", "set-up": "scale not given: the % may be the effect or the level left"}, "Ebolavirus [17]": {"test_system": "Ebolavirus", "test": "Antiviral activity against Ebola-like viruses infected in C57BL/6 mouse liver assessed as reduction in viral burden at 10 mg/kg, ip single dose", "assay_type": "functional", "conditions": "route intraperitoneal"}, "Ebolavirus [18]": {"test_system": "Ebolavirus", "test": "Antiviral activity against Ebola-like viruses infected in C57BL/6 mouse assessed as serum aspartate aminotransferase at 10 mg/kg, ip after 24 hrs measured on 6 days postinfection", "assay_type": "functional", "conditions": "route intraperitoneal", "how_it_was_run": "as §2"}, "[19]": {"test": "Antiviral activity against Lake Victoria marburgvirus - Ravn in overnight pretreated african green monkey Vero E6 cells after 48 hrs by standard virus yield reduction assay", "assay_type": "functional, cell-based", "conditions": "Kenya, 1987, Vero"}, "Ebolavirus [20]": {"test_system": "Ebolavirus", "test": "Antiviral activity against Zaire ebolavirus expressing GFP in african green monkey Vero E6 cells after 48 hrs by standard plaque assay", "assay_type": "functional, cell-based"}, "Mus musculus [21]": {"test_system": "Mus musculus", "test": "Toxicity in Ebola-like viruses infected in C57BL/6 mouse assessed as mild hepatitis with hepatocellular necrosis at 10 mg/kg, ip single dose measured after 4 days", "assay_type": "organism-based", "set-up": "dose 10 mg/kg, route intraperitoneal", "conditions": "in vivo, 96 h"}, "[22]": {"test": "Cytotoxicity against human HEK293 cells after 72 hrs", "assay_type": "cell-based", "how_it_was_run": "as §1"}, "Ebolavirus [23]": {"test_system": "Ebolavirus", "test": "Antiviral activity against Zaire ebolavirus expressing GFP in african green monkey Vero E6 cells at >=0.8 uM after 48 hrs by standard plaque assay", "assay_type": "functional"}, "Ebolavirus [24]": {"test_system": "Ebolavirus", "test": "Antiviral activity against Ebola-like viruses infected in C57BL/6 mouse assessed as serum alkaline phosphatase at 10 mg/kg, ip after 24 hrs measured on 4 days postinfection", "assay_type": "functional", "conditions": "route intraperitoneal", "how_it_was_run": "as §2"}, "[25]": {"test": "Antiviral activity against Lake Victoria marburgvirus - Ravn in overnight pretreated african green monkey Vero E6 cells at 25 uM after 48 hrs by standard virus yield reduction assay", "assay_type": "functional", "set-up": "scale not given: the % may be the effect or the level left"}, "Ebolavirus [26]": {"test_system": "Ebolavirus", "test": "Antiviral activity against Sudan ebolavirus expressing GFP in african green monkey Vero E6 cells after 48 hrs by standard plaque assay", "assay_type": "functional, cell-based", "conditions": "Orthoebolavirus"}, "Ebolavirus [27]": {"test_system": "Ebolavirus", "test": "Antiviral activity against Ebola-like viruses infected in C57BL/6 mouse assessed as serum aspartate aminotransferase at 10 mg/kg, ip after 24 hrs measured on 4 days postinfection", "assay_type": "functional", "conditions": "route intraperitoneal", "how_it_was_run": "as §2"}, "Ebolavirus [28]": {"test_system": "Ebolavirus", "test": "Antiviral activity against Ebola-like viruses infected in C57BL/6 mouse assessed as serum alanine aminotransferase at 10 mg/kg, ip after 24 hrs measured on 6 days postinfection", "assay_type": "functional", "conditions": "route intraperitoneal", "how_it_was_run": "as §2"}, "[29]": {"test": "Cytotoxicity against african green monkey Vero E6 cells after 72 hrs", "assay_type": "cell-based", "conditions": "chlorocebus sabaeus", "how_it_was_run": "as §1"}, "Marburgvirus [30]": {"test_system": "Marburgvirus", "test": "Antiviral activity against Marburgvirus infected in BALB/C mouse assessed as protection against virus challenge at 5 mg/kg, ip administered 1 day postinfection", "assay_type": "functional", "conditions": "route intraperitoneal", "how_it_was_run": "as §3"}}, "note": "Activity calls are given as the source filed them. The calls are words filed in the database; no cut-off is given here.", "data": [{"smiles": "N=C(N)c1ccc2oc(/C=C/c3nc4cc(C(=N)N)ccc4[nH]3)cc2c1", "values": [{"measurement": "CC50 at 72 h", "setting": "[1]", "result": "≥ 50000", "unit": "nM"}, {"measurement": "CC50", "setting": "[2]", "result": 2500, "unit": "nM"}, {"measurement": "Activity", "setting": "Ebolavirus [3]", "result": 57, "unit": "U/L"}, {"measurement": "log10cfu", "setting": "Ebolavirus [4]", "result": 1}, {"measurement": "Activity", "setting": "Ebolavirus [5]", "result": 60, "unit": "%"}, {"measurement": "Activity", "setting": "Marburgvirus [6]", "result": "Active"}, {"measurement": "CC50 at 72 h", "setting": "[7]", "result": "≥ 50000", "unit": "nM"}, {"measurement": "Activity", "setting": "Ebolavirus [8]", "result": 237, "unit": "U/L"}, {"measurement": "Activity", "setting": "Ebolavirus [9]", "result": 148, "unit": "U/L"}, {"measurement": "Activity", "setting": "Ebolavirus [10]", "result": 23, "unit": "U/L"}, {"measurement": "Activity", "setting": "Mus musculus [11]", "result": "Toxic"}, {"measurement": "Activity", "setting": "Ebolavirus [12]", "result": 67, "unit": "U/L"}, {"measurement": "CC50 at 72 h", "setting": "[13]", "result": "≥ 50000", "unit": "nM"}, {"measurement": "log10cfu", "setting": "Ebolavirus [14]", "result": 1}, {"measurement": "CC50 at 72 h", "setting": "[15]", "result": "≥ 50000", "unit": "nM"}, {"measurement": "Activity", "setting": "[16]", "result": ">90", "unit": "%"}, {"measurement": "log10cfu", "setting": "Ebolavirus [17]", "result": 1}, {"measurement": "Activity", "setting": "Ebolavirus [18]", "result": 207, "unit": "U/L"}, {"measurement": "EC50", "setting": "[19]", "result": 2500, "unit": "nM"}, {"measurement": "Activity", "setting": "Ebolavirus [20]", "result": "Dose-dependent effect"}, {"measurement": "EC50", "setting": "Ebolavirus [20]; Orthoebolavirus", "result": 100, "unit": "nM"}, {"measurement": "EC90", "setting": "Ebolavirus [20]; Orthoebolavirus", "result": 330, "unit": "nM"}, {"measurement": "Activity", "setting": "Mus musculus [21]", "result": "Toxic"}, {"measurement": "CC50 at 72 h", "setting": "[22]", "result": "≥ 50000", "unit": "nM"}, {"measurement": "inhibition (INH)", "setting": "Ebolavirus [23]", "result": ">=0.8%"}, {"measurement": "Activity", "setting": "Ebolavirus [24]", "result": 65, "unit": "U/L"}, {"measurement": "Activity", "setting": "[25]", "result": ">99.9", "unit": "%"}, {"measurement": "EC50", "setting": "Ebolavirus [26]", "result": 420, "unit": "nM"}, {"measurement": "EC90", "setting": "Ebolavirus [26]", "result": 960, "unit": "nM"}, {"measurement": "Activity", "setting": "Ebolavirus [27]", "result": 54, "unit": "U/L"}, {"measurement": "Activity", "setting": "Ebolavirus [28]", "result": 87, "unit": "U/L"}, {"measurement": "CC50 at 72 h", "setting": "[29]", "result": "≥ 50000", "unit": "nM"}, {"measurement": "Activity", "setting": "Marburgvirus [30]", "result": 40, "unit": "%"}]}]}
